The source made the active and inactive calls. No cut-off for these calls is given here.
Experiments:
[1] = target: T1, Bromodomain-containing protein 9 (Homo sapiens) (UniProt Q9H8M2); test: Binding affinity to biotinylated BRD9 (unknown origin) expressed in Escherichia coli at 0.2 to 1 uM by Biolayer Interferometric analysis; settings: dose 0.2-1 µM
T1 sequence (whole entry): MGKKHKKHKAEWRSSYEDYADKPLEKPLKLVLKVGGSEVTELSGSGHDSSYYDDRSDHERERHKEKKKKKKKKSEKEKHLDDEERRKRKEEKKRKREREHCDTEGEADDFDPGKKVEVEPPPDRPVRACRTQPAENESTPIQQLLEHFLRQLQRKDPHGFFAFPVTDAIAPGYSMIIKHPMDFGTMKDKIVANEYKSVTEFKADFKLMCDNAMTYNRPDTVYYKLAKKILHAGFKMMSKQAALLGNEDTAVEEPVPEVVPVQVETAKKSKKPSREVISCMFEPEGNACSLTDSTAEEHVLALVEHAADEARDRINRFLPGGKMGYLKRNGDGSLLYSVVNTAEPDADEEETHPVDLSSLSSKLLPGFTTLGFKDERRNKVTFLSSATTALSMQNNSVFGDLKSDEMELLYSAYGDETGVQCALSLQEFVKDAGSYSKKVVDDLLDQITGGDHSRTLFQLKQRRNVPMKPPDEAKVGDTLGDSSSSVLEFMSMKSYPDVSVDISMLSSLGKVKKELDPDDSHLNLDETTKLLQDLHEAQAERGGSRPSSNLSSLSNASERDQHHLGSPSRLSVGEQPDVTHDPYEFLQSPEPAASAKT
Outline: (§1)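 Bromodomains carrying a BirA biotin ligase targeting sequence, coexpressed with BirA in bacteria to give homogeneous in vivo biotin labelling, checked by mass spectrometry. Biotinylated proteins probed by biolayer interferometry with compound at two concentrations, 0.2 and 1.0 μM.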

[2] = target: T2, SWI/SNF-related matrix-associated actin-dependent regulator of chromatin subfamily A member 4 (Homo sapiens, UniProt P51532); test: Binding affinity to SMARCA4 in human HUT78 cell extract using GSK2801 affinity matrix by chemoproteomic competition binding assay; format: cell-free
[3] = target: Histone-lysine N-methyltransferase ASH1L (Homo sapiens) (UniProt Q9NR48); test: Binding affinity to biotinylated ASH1L bromodomain (unknown origin) expressed in Escherichia coli at 0.2 to 1 uM by Biolayer Interferometric analysis; settings: dose 0.2-1 µM; outline: as §1
[4] = target: ATPase family AAA domain-containing protein 2 (Homo sapiens) (UniProt Q6PL18); test: Binding affinity to biotinylated ATAD2 (unknown origin) expressed in Escherichia coli at 0.2 to 1 uM by Biolayer Interferometric analysis; settings: dose 0.2-1 µM; outline: as §1
[5] = target: Tyrosine-protein kinase BAZ1B (Homo sapiens) (UniProt Q9UIG0); test: Binding affinity to biotinylated BAZ1B (unknown origin) expressed in Escherichia coli at 0.2 to 1 uM by Biolayer Interferometric analysis; settings: dose 0.2-1 µM; outline: as §1
[6] = target: Bromodomain-containing protein 1 (Homo sapiens) (UniProt O95696); test: Binding affinity to biotinylated BRD1 (unknown origin) expressed in Escherichia coli at 0.2 to 1 uM by Biolayer Interferometric analysis; settings: dose 0.2-1 µM; outline: as §1
[7] = target: Bromodomain-containing protein 2 (Homo sapiens) (UniProt P25440); test: Binding affinity to biotinylated BRD2 bromodomain-1 (unknown origin) expressed in Escherichia coli at 0.2 to 1 uM by Biolayer Interferometric analysis; settings: dose 0.2-1 µM; outline: as §1
[8] = target: Bromodomain-containing protein 2 (Homo sapiens) (UniProt P25440); test: Binding affinity to biotinylated BRD2 bromodomain-2 (unknown origin) expressed in Escherichia coli at 0.2 to 1 uM by Biolayer Interferometric analysis; settings: dose 0.2-1 µM; outline: as §1
[9] = target: Bromodomain-containing protein 3 (Homo sapiens) (UniProt Q15059); test: Binding affinity to biotinylated BRD3 bromodomain-1 (unknown origin) expressed in Escherichia coli at 0.2 to 1 uM by Biolayer Interferometric analysis; settings: dose 0.2-1 µM; outline: as §1
[10] = target: Bromodomain-containing protein 3 (Homo sapiens) (UniProt Q15059); test: Binding affinity to biotinylated BRD3 bromodomain-2 (unknown origin) expressed in Escherichia coli at 0.2 to 1 uM by Biolayer Interferometric analysis; settings: dose 0.2-1 µM; outline: as §1
[11] = target: Bromodomain-containing protein 4 (Homo sapiens) (UniProt O60885); test: Binding affinity to biotinylated BRD4 bromodomain-1 (unknown origin) expressed in Escherichia coli at 0.2 to 1 uM by Biolayer Interferometric analysis; settings: dose 0.2-1 µM; outline: as §1
[12] = target: Bromodomain-containing protein 4 (Homo sapiens) (UniProt O60885); test: Binding affinity to biotinylated BRD4 bromodomain-2 (unknown origin) expressed in Escherichia coli at 0.2 to 1 uM by Biolayer Interferometric analysis; settings: dose 0.2-1 µM; outline: as §1
[13] = target: Bromodomain-containing protein 7 (Homo sapiens) (UniProt Q9NPI1); test: Binding affinity to biotinylated BRD7 (unknown origin) expressed in Escherichia coli at 0.2 to 1 uM by Biolayer Interferometric analysis; settings: dose 0.2-1 µM; outline: as §1
[14] = target: Bromodomain testis-specific protein (Homo sapiens) (UniProt Q58F21); test: Binding affinity to biotinylated BRDT bromodomain-1 (unknown origin) expressed in Escherichia coli at 0.2 to 1 uM by Biolayer Interferometric analysis; settings: dose 0.2-1 µM; outline: as §1
[15] = target: Bromodomain testis-specific protein (Homo sapiens) (UniProt Q58F21); test: Binding affinity to biotinylated BRDT bromodomain-2 (unknown origin) expressed in Escherichia coli at 0.2 to 1 uM by Biolayer Interferometric analysis; settings: dose 0.2-1 µM; outline: as §1
Peregrin (Homo sapiens) = Peregrin (Homo sapiens) (UniProt P55201); test: Binding affinity to biotinylated BRPF1 bromodomain-1 (unknown origin) expressed in Escherichia coli at 0.2 to 1 uM by Biolayer Interferometric analysis; settings: dose 0.2-1 µM; outline: as §1
[16] = target: Bromodomain and WD repeat-containing protein 3 (Homo sapiens) (UniProt Q6RI45); test: Binding affinity to biotinylated BRWD3 bromodomain-2 (unknown origin) expressed in Escherichia coli at 0.2 to 1 uM by Biolayer Interferometric analysis; settings: dose 0.2-1 µM; outline: as §1
[17] = target: Chromatin remodeling regulator CECR2 (Homo sapiens) (UniProt Q9BXF3); test: Binding affinity to biotinylated CECR2 (unknown origin) expressed in Escherichia coli at 0.2 to 1 uM by Biolayer Interferometric analysis; settings: dose 0.2-1 µM; outline: as §1
[18] = target: CREB-binding protein (Homo sapiens) (UniProt Q92793); test: Binding affinity to biotinylated CREBBP (unknown origin) expressed in Escherichia coli at 0.2 to 1 uM by Biolayer Interferometric analysis; settings: dose 0.2-1 µM; outline: as §1
[19] = target: Histone acetyltransferase p300 (Homo sapiens) (UniProt Q09472); test: Binding affinity to biotinylated EP300 (unknown origin) expressed in Escherichia coli at 0.2 to 1 uM by Biolayer Interferometric analysis; settings: dose 0.2-1 µM; outline: as §1
[20] = target: Nucleosome-remodeling factor subunit BPTF (Homo sapiens) (UniProt Q12830); test: Binding affinity to biotinylated FALZ (unknown origin) expressed in Escherichia coli at 0.2 to 1 uM by Biolayer Interferometric analysis; settings: dose 0.2-1 µM; outline: as §1
[21] = target: Histone acetyltransferase KAT2A (Homo sapiens) (UniProt Q92830); test: Binding affinity to biotinylated GCN5L2 (unknown origin) expressed in Escherichia coli at 0.2 to 1 uM by Biolayer Interferometric analysis; settings: dose 0.2-1 µM; outline: as §1
[22] = target: ATPase family AAA domain-containing protein 2B (Homo sapiens) (UniProt Q9ULI0); test: Binding affinity to biotinylated KIAA1240 (unknown origin) expressed in Escherichia coli at 0.2 to 1 uM by Biolayer Interferometric analysis; settings: dose 0.2-1 µM; outline: as §1
[23] = target: Protein polybromo-1 (Homo sapiens) (UniProt Q86U86); test: Binding affinity to biotinylated PB1 bromodomain-1 (unknown origin) expressed in Escherichia coli at 0.2 to 1 uM by Biolayer Interferometric analysis; settings: dose 0.2-1 µM; outline: as §1
Sequence of Protein polybromo-1 (Homo sapiens) (Q86U86 whole entry): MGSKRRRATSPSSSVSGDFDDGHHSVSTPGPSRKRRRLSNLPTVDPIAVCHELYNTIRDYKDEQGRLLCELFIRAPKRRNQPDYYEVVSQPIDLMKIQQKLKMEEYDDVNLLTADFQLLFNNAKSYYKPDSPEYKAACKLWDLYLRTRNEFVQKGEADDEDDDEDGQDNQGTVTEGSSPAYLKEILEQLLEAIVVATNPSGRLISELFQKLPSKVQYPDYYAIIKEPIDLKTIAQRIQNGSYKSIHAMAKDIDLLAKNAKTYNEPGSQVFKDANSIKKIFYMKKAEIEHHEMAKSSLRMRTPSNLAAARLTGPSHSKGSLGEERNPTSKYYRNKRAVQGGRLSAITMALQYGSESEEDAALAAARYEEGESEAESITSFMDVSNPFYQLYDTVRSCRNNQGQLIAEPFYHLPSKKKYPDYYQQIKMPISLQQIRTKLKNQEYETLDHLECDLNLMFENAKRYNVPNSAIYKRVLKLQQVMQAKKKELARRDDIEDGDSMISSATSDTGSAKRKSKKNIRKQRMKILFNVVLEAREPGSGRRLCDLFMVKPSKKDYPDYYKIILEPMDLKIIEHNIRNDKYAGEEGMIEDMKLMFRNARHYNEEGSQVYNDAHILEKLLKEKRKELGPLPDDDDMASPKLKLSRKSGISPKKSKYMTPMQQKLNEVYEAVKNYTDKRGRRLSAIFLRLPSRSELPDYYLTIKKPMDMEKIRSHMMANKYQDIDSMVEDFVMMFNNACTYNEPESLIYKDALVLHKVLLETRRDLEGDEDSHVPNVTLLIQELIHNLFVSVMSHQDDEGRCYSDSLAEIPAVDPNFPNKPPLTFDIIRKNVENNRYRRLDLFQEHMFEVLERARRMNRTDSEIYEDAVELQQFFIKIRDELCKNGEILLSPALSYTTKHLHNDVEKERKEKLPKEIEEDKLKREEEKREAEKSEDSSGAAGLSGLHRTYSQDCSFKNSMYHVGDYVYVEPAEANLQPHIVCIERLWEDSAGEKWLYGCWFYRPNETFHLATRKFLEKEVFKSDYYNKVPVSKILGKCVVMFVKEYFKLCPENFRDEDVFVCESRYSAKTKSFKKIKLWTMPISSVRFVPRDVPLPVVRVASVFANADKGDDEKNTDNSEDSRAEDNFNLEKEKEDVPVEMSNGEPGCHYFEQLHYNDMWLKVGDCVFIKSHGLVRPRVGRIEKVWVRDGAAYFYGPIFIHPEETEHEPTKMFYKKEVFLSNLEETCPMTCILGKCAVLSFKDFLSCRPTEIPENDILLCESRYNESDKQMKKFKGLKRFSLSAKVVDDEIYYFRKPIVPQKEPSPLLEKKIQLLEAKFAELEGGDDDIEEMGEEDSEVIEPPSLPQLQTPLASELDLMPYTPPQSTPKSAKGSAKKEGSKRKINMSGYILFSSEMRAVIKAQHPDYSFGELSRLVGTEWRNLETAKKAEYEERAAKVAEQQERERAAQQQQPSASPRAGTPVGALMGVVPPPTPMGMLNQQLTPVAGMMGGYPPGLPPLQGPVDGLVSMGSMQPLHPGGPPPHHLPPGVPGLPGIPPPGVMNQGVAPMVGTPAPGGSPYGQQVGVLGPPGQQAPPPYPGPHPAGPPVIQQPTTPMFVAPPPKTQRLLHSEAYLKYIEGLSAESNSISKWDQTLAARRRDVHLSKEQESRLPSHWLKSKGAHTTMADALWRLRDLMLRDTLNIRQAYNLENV

[24] = target: Protein polybromo-1 (Homo sapiens) (UniProt Q86U86); test: Binding affinity to biotinylated PB1 bromodomain-2 (unknown origin) expressed in Escherichia coli at 0.2 to 1 uM by Biolayer Interferometric analysis; settings: dose 0.2-1 µM; outline: as §1
[25] = target: Protein polybromo-1 (Homo sapiens) (UniProt Q86U86); test: Binding affinity to biotinylated PB1 bromodomain-4 (unknown origin) expressed in Escherichia coli at 0.2 to 1 uM by Biolayer Interferometric analysis; settings: dose 0.2-1 µM; outline: as §1
[26] = target: Protein polybromo-1 (Homo sapiens) (UniProt Q86U86); test: Binding affinity to biotinylated PB1 bromodomain-5 (unknown origin) expressed in Escherichia coli at 0.2 to 1 uM by Biolayer Interferometric analysis; settings: dose 0.2-1 µM; outline: as §1
[27] = target: Protein polybromo-1 (Homo sapiens) (UniProt Q86U86); test: Binding affinity to biotinylated PB1 bromodomain-6 (unknown origin) expressed in Escherichia coli at 0.2 to 1 uM by Biolayer Interferometric analysis; settings: dose 0.2-1 µM; outline: as §1
[28] = target: Histone acetyltransferase KAT2B (Homo sapiens) (UniProt Q92831); test: Binding affinity to biotinylated PCAF (unknown origin) expressed in Escherichia coli at 0.2 to 1 uM by Biolayer Interferometric analysis; settings: dose 0.2-1 µM; outline: as §1
[29] = target: PH-interacting protein (Homo sapiens) (UniProt Q8WWQ0); test: Binding affinity to biotinylated PHIP (unknown origin) expressed in Escherichia coli at 0.2 to 1 uM by Biolayer Interferometric analysis; settings: dose 0.2-1 µM; outline: as §1
[30] = target: T3, SWI/SNF-related matrix-associated actin-dependent regulator of chromatin subfamily A member 2 (Homo sapiens, UniProt P51531); test: Binding affinity to biotinylated SMARCA2 (unknown origin) expressed in Escherichia coli at 0.2 to 1 uM by Biolayer Interferometric analysis; settings: dose 0.2-1 µM; outline: as §1
T3 sequence (P51531 whole entry): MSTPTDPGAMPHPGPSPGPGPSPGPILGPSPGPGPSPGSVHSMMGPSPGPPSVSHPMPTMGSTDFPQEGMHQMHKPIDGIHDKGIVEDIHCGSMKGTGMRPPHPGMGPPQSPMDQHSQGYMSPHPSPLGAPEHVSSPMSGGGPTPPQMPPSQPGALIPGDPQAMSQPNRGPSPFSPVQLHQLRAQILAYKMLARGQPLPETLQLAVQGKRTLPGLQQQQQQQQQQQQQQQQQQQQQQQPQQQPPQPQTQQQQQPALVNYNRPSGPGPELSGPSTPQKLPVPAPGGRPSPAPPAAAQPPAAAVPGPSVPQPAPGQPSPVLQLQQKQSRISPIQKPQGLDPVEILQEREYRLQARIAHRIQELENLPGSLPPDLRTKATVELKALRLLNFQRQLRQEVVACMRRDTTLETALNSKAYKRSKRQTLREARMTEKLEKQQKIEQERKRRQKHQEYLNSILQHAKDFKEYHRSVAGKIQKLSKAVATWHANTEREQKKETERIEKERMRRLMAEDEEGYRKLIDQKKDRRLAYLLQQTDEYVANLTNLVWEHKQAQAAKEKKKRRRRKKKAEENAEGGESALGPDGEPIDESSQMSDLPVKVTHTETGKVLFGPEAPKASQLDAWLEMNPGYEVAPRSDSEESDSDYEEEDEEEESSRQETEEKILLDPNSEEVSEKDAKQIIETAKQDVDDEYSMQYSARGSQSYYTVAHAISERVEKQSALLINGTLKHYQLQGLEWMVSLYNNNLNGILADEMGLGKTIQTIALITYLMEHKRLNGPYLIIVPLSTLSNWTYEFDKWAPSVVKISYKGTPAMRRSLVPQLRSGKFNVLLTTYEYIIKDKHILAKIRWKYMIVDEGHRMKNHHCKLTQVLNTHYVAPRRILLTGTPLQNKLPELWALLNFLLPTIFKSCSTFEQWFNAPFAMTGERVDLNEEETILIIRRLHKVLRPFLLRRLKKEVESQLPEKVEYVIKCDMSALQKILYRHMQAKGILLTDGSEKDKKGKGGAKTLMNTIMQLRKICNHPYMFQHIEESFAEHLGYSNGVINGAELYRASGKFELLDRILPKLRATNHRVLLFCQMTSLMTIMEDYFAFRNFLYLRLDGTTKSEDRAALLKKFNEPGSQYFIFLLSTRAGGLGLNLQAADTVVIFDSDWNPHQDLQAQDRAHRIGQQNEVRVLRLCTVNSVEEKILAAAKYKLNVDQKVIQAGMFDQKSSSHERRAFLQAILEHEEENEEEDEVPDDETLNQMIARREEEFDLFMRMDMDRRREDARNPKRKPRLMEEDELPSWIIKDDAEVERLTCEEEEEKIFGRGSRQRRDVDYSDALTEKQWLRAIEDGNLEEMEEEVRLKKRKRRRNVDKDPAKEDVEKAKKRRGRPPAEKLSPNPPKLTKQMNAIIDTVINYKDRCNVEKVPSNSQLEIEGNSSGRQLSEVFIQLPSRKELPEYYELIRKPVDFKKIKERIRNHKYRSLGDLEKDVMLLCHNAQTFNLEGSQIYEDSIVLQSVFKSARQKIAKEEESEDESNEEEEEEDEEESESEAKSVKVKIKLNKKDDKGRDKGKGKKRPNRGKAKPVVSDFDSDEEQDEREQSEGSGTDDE

[31] = target: T2, SWI/SNF-related matrix-associated actin-dependent regulator of chromatin subfamily A member 4; test: Binding affinity to biotinylated SMARCA4 (unknown origin) expressed in Escherichia coli at 0.2 to 1 uM by Biolayer Interferometric analysis; settings: dose 0.2-1 µM; outline: as §1
[32] = target: Transcription initiation factor TFIID subunit 1 (Homo sapiens) (UniProt P21675); test: Binding affinity to biotinylated TAF1 bromodomain-1 (unknown origin) expressed in Escherichia coli at 0.2 to 1 uM by Biolayer Interferometric analysis; settings: dose 0.2-1 µM; outline: as §1
Sequence of Transcription initiation factor TFIID subunit 1 (Homo sapiens) (P21675 whole entry): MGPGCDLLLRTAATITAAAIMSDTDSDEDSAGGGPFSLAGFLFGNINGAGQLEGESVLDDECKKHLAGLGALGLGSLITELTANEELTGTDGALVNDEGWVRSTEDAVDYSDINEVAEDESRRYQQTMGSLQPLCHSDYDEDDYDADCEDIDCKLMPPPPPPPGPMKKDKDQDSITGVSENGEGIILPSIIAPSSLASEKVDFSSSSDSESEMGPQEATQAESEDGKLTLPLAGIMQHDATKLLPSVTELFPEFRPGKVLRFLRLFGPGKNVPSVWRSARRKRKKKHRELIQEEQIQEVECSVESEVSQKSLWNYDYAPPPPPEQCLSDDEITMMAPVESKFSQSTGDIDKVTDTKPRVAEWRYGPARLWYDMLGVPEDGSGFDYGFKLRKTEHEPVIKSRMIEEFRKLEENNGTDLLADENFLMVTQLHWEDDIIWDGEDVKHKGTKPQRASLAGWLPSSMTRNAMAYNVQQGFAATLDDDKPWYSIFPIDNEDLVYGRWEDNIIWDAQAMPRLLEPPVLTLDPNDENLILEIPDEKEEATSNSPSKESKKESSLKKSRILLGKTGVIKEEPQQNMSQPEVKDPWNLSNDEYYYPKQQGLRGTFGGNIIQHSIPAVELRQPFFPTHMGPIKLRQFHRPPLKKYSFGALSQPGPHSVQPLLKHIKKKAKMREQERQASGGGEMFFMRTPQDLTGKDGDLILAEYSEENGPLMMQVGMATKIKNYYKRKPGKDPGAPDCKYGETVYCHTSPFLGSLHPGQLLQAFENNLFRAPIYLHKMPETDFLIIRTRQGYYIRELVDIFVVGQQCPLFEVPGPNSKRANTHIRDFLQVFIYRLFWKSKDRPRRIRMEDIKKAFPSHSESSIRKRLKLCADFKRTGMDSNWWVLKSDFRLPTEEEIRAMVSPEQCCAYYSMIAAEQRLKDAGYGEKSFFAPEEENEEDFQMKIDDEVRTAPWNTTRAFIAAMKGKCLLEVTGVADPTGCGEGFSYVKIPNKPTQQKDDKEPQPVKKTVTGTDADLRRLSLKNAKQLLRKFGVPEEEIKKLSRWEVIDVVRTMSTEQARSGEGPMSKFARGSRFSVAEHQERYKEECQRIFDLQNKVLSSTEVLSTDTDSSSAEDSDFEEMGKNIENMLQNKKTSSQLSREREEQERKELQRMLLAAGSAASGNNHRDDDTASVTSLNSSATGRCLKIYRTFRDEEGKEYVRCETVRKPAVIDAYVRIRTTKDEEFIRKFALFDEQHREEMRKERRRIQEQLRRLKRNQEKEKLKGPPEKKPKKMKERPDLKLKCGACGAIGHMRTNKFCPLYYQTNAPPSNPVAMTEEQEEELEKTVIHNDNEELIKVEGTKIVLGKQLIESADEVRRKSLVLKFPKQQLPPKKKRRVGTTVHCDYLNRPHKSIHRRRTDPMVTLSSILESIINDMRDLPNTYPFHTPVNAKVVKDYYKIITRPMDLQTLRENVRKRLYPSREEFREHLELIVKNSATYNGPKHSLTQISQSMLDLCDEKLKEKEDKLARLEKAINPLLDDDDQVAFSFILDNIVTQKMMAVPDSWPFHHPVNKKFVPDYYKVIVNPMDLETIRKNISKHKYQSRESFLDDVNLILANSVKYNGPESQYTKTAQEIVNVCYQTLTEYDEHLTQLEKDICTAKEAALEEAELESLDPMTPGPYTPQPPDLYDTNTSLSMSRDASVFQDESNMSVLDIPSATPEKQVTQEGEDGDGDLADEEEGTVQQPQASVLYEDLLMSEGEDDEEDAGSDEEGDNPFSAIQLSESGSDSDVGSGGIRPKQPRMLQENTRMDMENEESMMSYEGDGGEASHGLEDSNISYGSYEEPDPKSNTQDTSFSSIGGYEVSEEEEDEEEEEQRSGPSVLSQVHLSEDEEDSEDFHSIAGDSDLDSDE

[33] = target: Transcription initiation factor TFIID subunit 1 (Homo sapiens) (UniProt P21675); test: Binding affinity to biotinylated TAF1 bromodomain-2 (unknown origin) expressed in Escherichia coli at 0.2 to 1 uM by Biolayer Interferometric analysis; settings: dose 0.2-1 µM; outline: as §1
[34] = target: Transcription initiation factor TFIID subunit 1-like (Homo sapiens) (UniProt Q8IZX4); test: Binding affinity to biotinylated TAF1L bromodomain-1 (unknown origin) expressed in Escherichia coli at 0.2 to 1 uM by Biolayer Interferometric analysis; settings: dose 0.2-1 µM; outline: as §1
[35] = target: Transcription initiation factor TFIID subunit 1-like (Homo sapiens) (UniProt Q8IZX4); test: Binding affinity to biotinylated TAF1L bromodomain-2 (unknown origin) expressed in Escherichia coli at 0.2 to 1 uM by Biolayer Interferometric analysis; settings: dose 0.2-1 µM; outline: as §1
[36] = target: Transcription intermediary factor 1-alpha (Homo sapiens) (UniProt O15164); test: Binding affinity to biotinylated TIF1 bromodomain-1 (unknown origin) expressed in Escherichia coli at 0.2 to 1 uM by Biolayer Interferometric analysis; settings: dose 0.2-1 µM; outline: as §1
[37] = target: Transcription intermediary factor 1-beta (Homo sapiens) (UniProt Q13263); test: Binding affinity to biotinylated TRIM28 (unknown origin) expressed in Escherichia coli at 0.2 to 1 uM by Biolayer Interferometric analysis; settings: dose 0.2-1 µM; outline: as §1
[38] = target: Bromodomain and WD repeat-containing protein 1 (Homo sapiens) (UniProt Q9NSI6); test: Binding affinity to biotinylated WDR9 (unknown origin) expressed in Escherichia coli at 0.2 to 1 uM by Biolayer Interferometric analysis; settings: dose 0.2-1 µM; outline: as §1
[39] = target: Nuclear body protein SP140 (Homo sapiens) (UniProt Q13342); test: Binding affinity to biotinylated SP140 (unknown origin) expressed in Escherichia coli at 0.2 to 1 uM by Biolayer Interferometric analysis; settings: dose 0.2-1 µM; outline: as §1
[40] = target: Bromodomain adjacent to zinc finger domain protein 2A (Homo sapiens) (UniProt Q9UIF9); test: Binding affinity to BAZ2A in human HuT78 cell extract up to 50 uM using GSK2801 affinity matrix by chemoproteomic competition binding assay; format: cell-free
[41] = target: Bromodomain adjacent to zinc finger domain protein 2B (Homo sapiens) (UniProt Q9UIF8); test: Binding affinity to BAZ2B in human HuT78 cell extract up to 50 uM using GSK2801 affinity matrix by chemoproteomic competition binding assay; format: cell-free
[42] = target: T3, SWI/SNF-related matrix-associated actin-dependent regulator of chromatin subfamily A member 2; test: Binding affinity to SMARCA2 in human HuT78 cell extract using GSK2801 affinity matrix by chemoproteomic competition binding assay; format: cell-free

- Activity [1]: Active
- Kd [2]: 15.8 µM
- Activity [3]: inactive
- Activity [4]: inactive
- Activity [5]: inactive
- Activity [6]: inactive
- Activity [7]: inactive
- Activity [8]: inactive
- Activity [9]: inactive
- Activity [10]: inactive
- Activity [11]: inactive
- Activity [12]: inactive
- Activity [13]: inactive
- Activity [14]: inactive
- Activity [15]: inactive
- Activity (Peregrin (Homo sapiens)): inactive
- Activity [16]: inactive
- Activity [17]: inactive
- Activity [18]: inactive
- Activity [19]: inactive
- Activity [20]: inactive
- Activity [21]: inactive
- Activity [22]: inactive
- Activity [23]: inactive
- Activity [24]: inactive
- Activity [25]: inactive
- Activity [26]: inactive
- Activity [27]: inactive
- Activity [28]: inactive
- Activity [29]: inactive
- Activity [30]: inactive
- Activity [31]: inactive
- Activity [32]: inactive
- Activity [33]: inactive
- Activity [34]: inactive
- Activity [35]: inactive
- Activity [36]: inactive
- Activity [37]: inactive
- Activity [38]: inactive
- Activity [39]: inactive
- Activity [40]: inactive
- Activity [41]: inactive
- Kd [42]: 15.8 µM
Structure (SMILES): CCCOc1ccn2c(C(C)=O)cc(-c3cccc(OC)c3)c2c1

Source: ChEMBL document CHEMBL5712886, “Discovery and Characterization of GSK2801, a Selective Chemical Probe for the Bromodomains BAZ2A and BAZ2B” (J Med Chem, 2016)
